Laboratory results: ChEMBL document CHEMBL4346686, “Discovery and biological evaluation of novel androgen receptor antagonist for castration-resistant prostate cancer” (Eur J Med Chem, 2019)
Substitutions are numbered along the chain they refer to.

What was measured:
Androgen receptor = molecular target: T1, Androgen receptor (Homo sapiens, UniProt P10275); format: cell-based, LNCaP
T1 sequence (P10275 whole entry): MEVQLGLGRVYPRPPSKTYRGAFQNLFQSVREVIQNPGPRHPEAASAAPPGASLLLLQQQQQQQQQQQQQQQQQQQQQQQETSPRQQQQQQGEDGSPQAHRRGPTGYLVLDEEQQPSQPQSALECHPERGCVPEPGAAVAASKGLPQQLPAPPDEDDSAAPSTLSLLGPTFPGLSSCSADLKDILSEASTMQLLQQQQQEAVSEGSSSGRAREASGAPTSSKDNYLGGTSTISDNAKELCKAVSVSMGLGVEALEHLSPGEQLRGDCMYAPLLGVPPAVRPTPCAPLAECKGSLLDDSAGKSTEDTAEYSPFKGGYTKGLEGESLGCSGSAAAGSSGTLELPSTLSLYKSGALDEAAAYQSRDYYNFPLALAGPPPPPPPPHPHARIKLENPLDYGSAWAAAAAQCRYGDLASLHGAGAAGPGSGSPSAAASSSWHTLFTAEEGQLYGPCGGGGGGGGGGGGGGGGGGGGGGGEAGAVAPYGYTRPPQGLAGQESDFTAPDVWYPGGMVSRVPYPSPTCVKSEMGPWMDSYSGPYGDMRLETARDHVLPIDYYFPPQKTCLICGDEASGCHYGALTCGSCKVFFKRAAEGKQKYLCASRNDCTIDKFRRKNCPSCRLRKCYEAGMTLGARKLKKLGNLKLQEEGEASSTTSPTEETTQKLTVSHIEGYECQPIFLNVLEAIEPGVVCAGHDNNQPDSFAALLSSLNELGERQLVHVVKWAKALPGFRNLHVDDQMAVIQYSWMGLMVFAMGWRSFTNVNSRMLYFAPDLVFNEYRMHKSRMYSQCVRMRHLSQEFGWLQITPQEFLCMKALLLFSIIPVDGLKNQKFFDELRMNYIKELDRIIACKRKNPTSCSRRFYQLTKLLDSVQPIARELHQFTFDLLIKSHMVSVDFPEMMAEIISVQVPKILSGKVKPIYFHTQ

[1] = test system: T2, Androgen receptor (Homo sapiens), P10275 [F877L]; experiment: Antagonist activity against human AR F876L mutant expressed in human PC3 cells assessed as inhibition of 1 nM R1881-induced transactivation incubated for 24 hrs by dual luciferase reporter gene assay; format: cell-based
T2 sequence (whole entry): T1 sequence (P10275 whole entry) with F877L
In short: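 PC-3 cells in DMEM/F12 (1:1) with 5% charcoal-stripped FBS, cotransfected with 50 ng F876L AR plasmid and 50 ng AR luciferase reporter per well. 24 h post-transfection, compound plus 1 nM R1881 for 24 h. Firefly luminescence normalized to Renilla; mean ± SEM, n = 3.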

[2] = molecular target: T3, Androgen receptor (Homo sapiens) (UniProt P10275); experiment: Antagonist activity at androgen receptor in human VCaP cells assessed as inhibition of R1881-induced PSA mRNA expression after 24 hrs by qRT-PCR analysis; format: cell-based
T3 sequence (whole entry): T1 sequence (P10275 whole entry)
In short: (§1)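 VCaP cells held 48 h in DMEM with 5% charcoal-stripped FBS, then 24 h with compound plus 0.2 nM R1881. TRIzol RNA extraction, cDNA synthesis, qRT-PCR for the target mRNA normalized to GAPDH; mean ± SD, n = 3.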

[3] = AUC ( 0 to infinity) in Sprague-Dawley rat at 30 mg/kg, po measured upto 24 hrs by LC-MS/MS analysis; format: ADME, organism-based; parameters: dose 30 mg/kg, time infinity, route oral; conditions: in vivo
In short: (§2)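 Male SD rats (N = 3), single oral 30 mg/kg in PEG200/DMA (9:1, v/v). Blood from retrobulbar vein at 0–24 h; heparinized plasma, protein precipitation with methanol, LC-MS/MS quantitation; parameters by non-compartmental analysis.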

[4] = Antiproliferative activity against human LNCaP-AR cells assessed as reduction in cell viability incubated for 6 days by CCK8 assay; format: functional, cell-based; conditions: 144 h
In short: (§3)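 Cells seeded (2×10^4 per well for VCaP, 1–3×10^3 for the others) and compound added after 24 h as a 9-point, 3-fold serial dilution. Exposure 6 days, then CCK-8 for 1–4 h and absorbance at 450 nm. IC50 from curve fit, mean of at least two independent experiments run in duplicate.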

[5] = Half life in Sprague-Dawley rat at 30 mg/kg, po measured upto 24 hrs by LC-MS/MS analysis; format: ADME, organism-based; conditions: in vivo
In short: as §2

VCaP = experiment: Antiproliferative activity against human VCaP cells assessed as reduction in cell viability incubated for 6 days by CCK8 assay; format: functional, cell-based; conditions: 144 h
In short: as §3

[6] = Toxicity in BALB/c nude mouse xenografted with human VCaP cells assessed as weight loss at 30 mg/kg, po qd administered for 40 days relative to control; format: organism-based; conditions: in vivo, 960 h
L02 = experiment: Antiproliferative activity against human L02 cells assessed as reduction in cell viability incubated for 6 days by CCK8 assay; format: cell-based; conditions: L02, 144 h
In short: as §3

[7] = molecular target: T3, Androgen receptor (Homo sapiens); experiment: Antagonist activity at androgen receptor in human VCaP cells assessed as inhibition of R1881-induced FKBP5 mRNA expression after 24 hrs by qRT-PCR analysis; format: cell-based
In short: as §1

CWR22R = experiment: Antiproliferative activity against human 22Rv1 cells assessed as reduction in cell viability incubated for 6 days by CCK8 assay; format: functional, cell-based; conditions: 22Rv1, 144 h
In short: as §3

Cc1ccc(-c2c(C)noc2C)cc1Nc1ccc(C#N)c(Cl)c1
IC50 (Androgen receptor): 641 nM
Activity [1]: Dose-dependent effect
Activity [2]: Dose-dependent effect
AUC(0-inf) [3]: 4060 ng·h/mL
IC50 [4]: 430 nM
half-life [5]: 4.4 h
IC50 (VCaP): 700 nM
Activity [6]: Non-Toxic
IC50 (L02): 11300 nM
Activity [7]: Dose-dependent effect
IC50 (CWR22R): 3500 nM
